# In ChEMBL document CHEMBL4020752, “Synthesis and biological activity of new phthalimides as potential anti-inflammatory agents” (Bioorg Med Chem, 2017):
# Calls of active or inactive are those of the source. The rule behind the calls is not given here.
# Tests used:
# RAW264.7 [1] = experiment: Anti-inflammatory activity in mouse RAW264.7 cells assessed as inhibition of LPS-induced NO production by measuring remaining NO level at 20 ug/ml after 22 hrs by Griess assay relative to control; format: functional
# How it was run: (§1)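 RAW 264.7 cells seeded at 2×10^5/well, grown 24 h at 37 °C in 5% CO2, washed twice with PBS, given fresh medium, then exposed to LPS 1 µg/mL with or without test compound for 22 h. Nitrite in the medium read by Griess reagent at 540 nm against a sodium nitrite standard curve. IC50 obtained by nonlinear regression of % inhibition vs concentration. Means ± SD of three independent experiments.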
# RAW264.7 [2] = experiment: Anti-inflammatory activity in mouse RAW264.7 cells assessed as inhibition of LPS-induced NO production by measuring […] level at 20 ug/ml after 22 hrs by Griess assay (reference value: 25.31 uM); format: functional; how it was run: as §1
# RAW264.7 [3] = experiment: Anti-inflammatory activity in mouse RAW264.7 cells assessed as inhibition of LPS-induced NO production after 22 hrs by Griess assay; format: functional, cell-based; how it was run: as §1
# RAW264.7 [4] = experiment: Downregulation of IKKbeta level in LPS-stimulated mouse RAW264.7 cells up to 20 ug/ml preincubated with cells followed by LPS stimulation for 16 hrs by Western blot analysis; format: functional, cell-based
# How it was run: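 RAW 264.7 cells pretreated with a range of compound concentrations, then stimulated with LPS 1 µg/mL for 16 h. IKK protein analysed by western blotting.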
# RAW264.7 [5] = experiment: Downregulation of LPS-stimulated TNF-alpha protein expression level in mouse RAW264.7 cells up to 20 ug/ml preincubated for 30 mins followed by LPS stimulation for 4 hrs by Western blot analysis; format: functional, cell-based
# How it was run: (§2)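 RAW 264.7 cells pretreated with a range of compound concentrations for 30 min, then stimulated with LPS 1 µg/mL for 4 h. Total protein extracted and cytokine levels analysed by western blotting.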
# [6] = molecular target: T1, Interferon regulatory factor 3 (Mus musculus) (UniProt P70671); experiment: Inhibition of LPS-stimulated IRF-3 phosphorylation at Ser-396 residue in mouse RAW264.7 cells up to 20 ug/ml preincubated for 30 mins followed by LPS stimulation for 30 mins by Western blot analysis; format: cell-based
# T1 sequence (whole entry): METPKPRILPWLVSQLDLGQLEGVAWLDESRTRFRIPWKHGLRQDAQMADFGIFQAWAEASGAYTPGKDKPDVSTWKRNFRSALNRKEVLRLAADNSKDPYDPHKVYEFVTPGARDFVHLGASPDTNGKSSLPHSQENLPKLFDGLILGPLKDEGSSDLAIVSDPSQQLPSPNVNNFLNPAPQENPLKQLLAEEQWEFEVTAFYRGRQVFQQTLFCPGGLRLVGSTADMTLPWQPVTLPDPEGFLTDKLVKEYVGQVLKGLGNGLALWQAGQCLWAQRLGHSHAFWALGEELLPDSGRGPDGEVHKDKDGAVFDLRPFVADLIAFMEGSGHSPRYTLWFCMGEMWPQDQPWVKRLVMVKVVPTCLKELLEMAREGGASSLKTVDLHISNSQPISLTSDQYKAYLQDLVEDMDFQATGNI
# How it was run: (§3)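 Pretreatment with a range of compound concentrations for 30 min, then LPS 1 µg/mL for 30 min. IκBα, phospho-protein and related protein levels analysed by western blot.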
# RAW264.7 [7] = experiment: Downregulation of LPS-stimulated IL-1beta mRNA expression level in mouse RAW264.7 cells preincubated for 30 mins followed by LPS stimulation for 4 hrs by RT-PCR method; format: functional, cell-based
# How it was run: (§4)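 Cells pretreated with compound for 30 min, then stimulated with LPS 1 µg/mL for 4 h. Total RNA extracted and cytokine mRNA measured by real-time PCR. Means ± SD of triplicate tests.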
# RAW264.7 [8] = experiment: Upregulation of HO-1 protein level in LPS-stimulated mouse RAW264.7 cells at 20 ug/ml preincubated for 30 mins followed by LPS stimulation for 16 hrs by Western blot method; format: functional, cell-based
# How it was run: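 RAW 264.7 cells pretreated with compound for 30 min, then stimulated with LPS 1 µg/mL for 16 h. HO-1 protein measured by western blotting.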
# RAW264.7 [9] = experiment: Downregulation of LPS-stimulated IL-1beta protein expression level in mouse RAW264.7 cells up to 20 ug/ml preincubated for 30 mins followed by LPS stimulation for 4 hrs by Western blot analysis; format: functional, cell-based; how it was run: as §2
# [10] = Cytotoxicity against mouse RAW264.7 cells assessed as survival at 40 ug/ml after 22 hrs by MTT assay relative to control; format: cell-based; conditions: read-out: Survival
# How it was run: (§5)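 RAW 264.7 cells were grown in DMEM with 10% heat-inactivated FBS at 37 °C and 5% CO₂, then plated at 2×10^5 per well for 24 h. After washing, cells received 1 µg/mL LPS with or without compound (up to 40 µg/mL) for 22 h. After the Griess read, MTT (final 500 µg/mL) was added for 3 h at 37 °C. Formazan was dissolved in DMSO and read at 570 nm, giving % survival versus control.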
# RAW264.7 [11] = experiment: Downregulation of IFN-beta mRNA level in LPS-stimulated mouse RAW264.7 cells up to 20 ug/ml preincubated with cells followed by LPS stimulation for 4 hrs by RT-PCR method; format: functional, cell-based; how it was run: as §4
# [12] = Cytotoxicity against mouse RAW264.7 cells assessed as survival up to 20 ug/ml after 22 hrs by MTT assay relative to control; format: cell-based; conditions: read-out: Survival; how it was run: as §5
# Mus musculus [13] = organism: Mus musculus; experiment: Inhibition of IkB kinase in LPS-stimulated mouse RAW264.7 cells assessed as reduction in IkB-alpha phosphorylation up to 20 ug/ml preincubated with cells followed by LPS stimulation for 30 mins by Western blot analysis; how it was run: as §3
# RAW264.7 [14] = experiment: Downregulation of LPS-stimulated iNOS protein expression level in mouse RAW264.7 cells preincubated for 30 mins followed by LPS stimulation for 16 hrs by Western blot analysis; format: functional, cell-based
# How it was run: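 Cells pretreated with a range of compound concentrations for 30 min, then stimulated with LPS 1 µg/mL for 16 h. iNOS protein analysed by western blot.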
# RAW264.7 [15] = experiment: Downregulation of IkB-alpha level in LPS-stimulated mouse RAW264.7 cells up to 20 ug/ml preincubated with cells followed by LPS stimulation for 30 mins by Western blot analysis; format: functional, cell-based; how it was run: as §3
# Mus musculus [16] = organism: Mus musculus; experiment: Inhibition of NF-kB transcriptional activity in LPS-stimulated mouse RAW264.7 cells up to 20 ug/ml preincubated for 2 hrs followed by LPS stimulation for 16 hrs by SEAP reporter gene assay
# How it was run: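 RAW-SEAP cells cultured 24 h, pretreated with compound for 2 h, then given LPS 1 µg/mL for 16 h. Supernatants heated at 65 °C for 5 min and reacted with buffer (2 M diethanolamine, 1 mM MgCl2, 500 µM MUP) in the dark at 37 °C for 1 h. Fluorescence read at ex 360/em 449 nm, normalized to protein, expressed relative to vehicle control without LPS.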
# RAW264.7 [17] = experiment: Downregulation of LPS-stimulated iNOS mRNA expression level in mouse RAW264.7 cells preincubated for 30 mins followed by LPS stimulation for 4 hrs by RT-PCR method; format: functional, cell-based
# RAW264.7 [18] = experiment: Anti-inflammatory activity in mouse RAW264.7 cells assessed as inhibition of LPS-induced NO production by measuring […] level at 50 uM after 22 hrs by Griess assay (reference value: 25.31 uM); format: functional; how it was run: as §1
# RAW264.7 [19] = experiment: Anti-inflammatory activity in mouse RAW264.7 cells assessed as inhibition of LPS-induced NO production by measuring remaining NO level at 50 uM after 22 hrs by Griess assay relative to control; format: functional; how it was run: as §1
# RAW264.7 [20] = experiment: Anti-inflammatory activity in mouse RAW264.7 cells assessed as inhibition of LPS-induced NO production at 50 uM after 22 hrs by Griess assay relative to control; format: functional; conditions: RAW264.7, 22 h; how it was run: as §1
SMILES,Activity (RAW264.7 [1]),Activity (RAW264.7 [2]),other results
CC(C)CN1C(=O)c2cc(O)cc(O)c2C1=O,84.8%,21.07 µM,–
CCCN1C(=O)c2cc(OC)cc(OC)c2C1=O,93.5%,23.24 µM,–
CCCCCCCN1C(=O)c2cc(O)cc(O)c2C1=O,2.9%,0.72 µM,"inhibition (RAW264.7 [3]): Dose-dependent effect; IC50 (RAW264.7 [3]; RAW264.7, 22 h): 8.7 µg/mL; Activity (RAW264.7 [4]): Active; Activity (RAW264.7 [5]): Active; inhibition [6]: Active; Activity (RAW264.7 [7]): Dose-dependent effect; Activity (RAW264.7 [8]): Active; Activity (RAW264.7 [9]): Active; viability at 22 h, 40 ug/ml [10]: 17%; Activity (RAW264.7 [11]): Active; viability at 22 h [12]: > 95%; inhibition (Mus musculus [13]): Active; Activity (RAW264.7 [14]): Dose-dependent effect; Activity (RAW264.7 [15]): Active; inhibition (Mus musculus [16]): Active; Activity (RAW264.7 [17]): Dose-dependent effect"
COc1cc(OC)c2c(c1)C(=O)N(Cc1cccc(C)c1)C2=O,74.2%,18.43 µM,–
CCCN1C(=O)c2cc(O)cc(O)c2C1=O,83.3%,20.71 µM,–
COc1cc(OC)c2c(c1)C(=O)N(CC(C)C)C2=O,86.3%,21.45 µM,–
CCC(=O)OCCN1C(=O)c2cc(OC)cc(OC)c2C1=O,101.9%,25.31 µM,–
O=C1c2cc(O)cc(O)c2C(=O)N1Cc1ccccc1F,47.3%,11.76 µM,–
COc1cc(OC)c2c(c1)C(=O)N(Cc1ccc(Br)cc1)C2=O,81.1%,20.16 µM,–
COc1cc(OC)c2c(c1)C(=O)N(C(C)C)C2=O,97.9%,24.34 µM,–
CCCCCN1C(=O)c2cc(OC)cc(OC)c2C1=O,74.8%,18.6 µM,–
O=C1c2cc(O)cc(O)c2C(=O)N1Cc1ccccc1Br,38.8%,9.65 µM,–
Cc1cccc(CN2C(=O)c3cc(O)cc(O)c3C2=O)c1,41.7%,10.36 µM,–
CCCCN1C(=O)c2cc(O)cc(O)c2C1=O,73.4%,18.24 µM,–
CCCCCCN1C(=O)c2cc(OC)cc(OC)c2C1=O,92.6%,23.01 µM,–
CC(C)N1C(=O)c2cc(O)cc(O)c2C1=O,82.4%,20.47 µM,–

SMILES,Activity (RAW264.7 [1]),Activity (RAW264.7 [2]),other results
COc1cc(OC)c2c(c1)C(=O)N(Cc1ccccc1Br)C2=O,83.7%,20.79 µM,–
CC1CCN=C(N)S1.Cl (centres undefined),–,–,Activity (RAW264.7 [18]): 0.5 µM; Activity (RAW264.7 [19]): 2%; inhibition at 50 µM (RAW264.7 [20]): 98%
CCN1C(=O)c2cc(OC)cc(OC)c2C1=O,43.5%,10.81 µM,–
COc1cc(OC)c2c(c1)C(=O)N(CCO)C2=O,99.8%,24.8 µM,–
COc1cc(OC)c2c(c1)C(=O)N(CCOC(C)=O)C2=O,97.1%,24.13 µM,–
CCN1C(=O)c2cc(O)cc(O)c2C1=O,85%,21.12 µM,–
COc1cc(OC)c2c(c1)C(=O)N(Cc1ccccc1F)C2=O,75.9%,18.87 µM,–
COc1cc(OC)c2c(c1)C(=O)N(Cc1cccc(F)c1)C2=O,75.1%,18.65 µM,–
CCCCCCN1C(=O)c2cc(O)cc(O)c2C1=O,8%,1.98 µM,–
O=C1c2cc(O)cc(O)c2C(=O)N1Cc1cccc(F)c1,42.1%,10.46 µM,–
O=C1c2cc(O)cc(O)c2C(=O)N1Cc1ccc(Br)cc1,32.4%,8.04 µM,–
CCCCCCCN1C(=O)c2cc(OC)cc(OC)c2C1=O,84.5%,20.99 µM,–
CCCCCN1C(=O)c2cc(O)cc(O)c2C1=O,45.5%,11.3 µM,–
CCCCN1C(=O)c2cc(OC)cc(OC)c2C1=O,79.3%,19.7 µM,–
COc1cc(OC)c2c(c1)C(=O)N(CCOC(=O)CCl)C2=O,48.9%,12.14 µM,–
